Converted amounts (≈) assume the structure as drawn.
How the values were obtained:
[1] = Trough concentration in Sprague-Dawley rat at 3 mg/kg, po at 24 hrs by UPLC/MS/MS method; assay type: ADME, organism-based; details: in vivo, read-out: Cmin
[2] = Half life of the compound in 0.1 N aqueous HCl at pH 1 at 37 degC after 24 hrs by UPLC method; assay type: physicochemical
[3] = Half life of the compound in acetate buffer at pH 4 at 37 degC after 24 hrs by UPLC method; assay type: physicochemical
[4] = Half life of the compound in phosphate buffer at pH 6.5 at 37 degC after 24 hrs by UPLC method; assay type: physicochemical
[5] = Solubility of the compound in 0.1 N aqueous HCl at pH 1 at 25 degC by UPLC method; assay type: physicochemical
[6] = Solubility of the compound in acetate buffer at pH 4 at 25 degC by UPLC method; assay type: physicochemical
[7] = Solubility of the compound in phosphate buffer at pH 6.5 at 25 degC by UPLC method; assay type: physicochemical
[8] = test system: Rattus norvegicus; experiment: Cmax in Sprague-Dawley rat at 3 mg/kg, po after 0.25 to 24 hrs by UPLC/MS/MS method; assay type: ADME, organism-based; set-up: dose 3 mg/kg, route oral; details: in vivo
[9] = Oral bioavailability in Sprague-Dawley rat at 3 mg/kg after 0.25 to 24 hrs by UPLC/MS/MS method; assay type: ADME, organism-based; details: in vivo
[10] = Tmax in Sprague-Dawley rat at 3 mg/kg, po after 0.25 to 24 hrs by UPLC/MS/MS method; assay type: ADME, organism-based; details: in vivo
[11] = test system: Rattus norvegicus; experiment: AUClast in Sprague-Dawley rat at 3 mg/kg, po after 0.25 to 24 hrs by UPLC/MS/MS method; assay type: ADME, organism-based; set-up: time 0.25-24 hr, dose 3 mg/kg, route oral; details: in vivo
[12] = Apparent permeability across basolateral to apical side in human Caco2 cells; assay type: ADME, cell-based; details: Caco-2
[13] = Efflux ratio of apparent permeability across basolateral to apical over apical to basolateral side in human Caco2 cells; assay type: ADME, cell-based; details: Caco-2
[14] = Half life in rat hepatocytes at 1 uM after 5 to 120 mins by UPLC-MS/MS method; assay type: ADME, cell-based, Hepatocyte
[15] = Half life in rat whole blood at 1 uM after 5 to 90 mins by UPLC-MS/MS method; assay type: ADME, tissue-based
[16] = AUC (0 to 24 hrs) in famotidine treated Sprague-Dawley rat at 10 mg/kg, po by UPLC/MS/MS method; assay type: ADME, organism-based; set-up: dose 10 mg/kg, time < 24 hr, route oral; details: in vivo
Method in brief: (§1)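 Rat gastric-pH model: gastric pH raised with famotidine or lowered with pentagastrin before oral dosing […] as a suspension in 0.5% methyl cellulose / 99.5% water; plasma atazanavir (parent) AUC0–24 h determined.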

[17] = AUC (0 to 24 hrs) in pentagastrin treated Sprague-Dawley rat at 10 mg/kg, po by UPLC/MS/MS method; assay type: ADME, organism-based; set-up: dose 10 mg/kg, time < 24 hr, route oral; details: in vivo; method in brief: as §1
[18] = AUC (0 to 24 hrs) in Sprague-Dawley rat at 10 mg/kg, po by UPLC/MS/MS method; assay type: ADME, organism-based; set-up: dose 10 mg/kg, time < 24 hr, route oral; details: in vivo
[19] = test system: Rattus norvegicus; experiment: Ratio of AUC in pentagastrin treated Sprague-Dawley rat at 10 mg/kg, po to AUC in famotidine treated Sprague-Dawley rat at 10 mg/kg, po; assay type: ADME, organism-based; details: in vivo
Method in brief: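 Oral suspension in 0.5% methyl cellulose / 99.5% water, given to rats whose gastric pH was modulated by pretreatment with pentagastrin or famotidine.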

[20] = test system: Rattus norvegicus; experiment: Cmax in Sprague-Dawley rat assessed as atazanavir at 3 mg/kg, po equiv of atazanavir after 0.25 to 24 hrs by UPLC/MS/MS method; assay type: ADME, organism-based; set-up: dose 3 mg/kg, route oral; details: in vivo
[21] = test system: Rattus norvegicus; experiment: Oral bioavailability in Sprague-Dawley rat assessed as atazanavir at 3 mg/kg equiv of atazanavir after 0.25 to 24 hrs by UPLC/MS/MS method; assay type: ADME, organism-based; details: in vivo
[22] = test system: Rattus norvegicus; experiment: Trough concentration in Sprague-Dawley rat assessed as atazanavir at 3 mg/kg, po equiv of atazanavir at 24 hrs by UPLC/MS/MS method; assay type: ADME, organism-based; details: in vivo; for Cmin: BLD = below limit of detection; for concentration: read-out: Cmin
[23] = test system: Rattus norvegicus; experiment: Tmax in Sprague-Dawley rat assessed as atazanavir at 3 mg/kg, po equiv of atazanavir after 0.25 to 24 hrs by UPLC/MS/MS method; assay type: ADME, organism-based; details: in vivo
[24] = test system: Rattus norvegicus; experiment: AUClast in Sprague-Dawley rat assessed as atazanavir at 3 mg/kg, po equiv of atazanavir after 0.25 to 24 hrs by UPLC/MS/MS method; assay type: ADME, organism-based; set-up: time upper 24 hr, dose 3 mg/kg, time lower 0.25 hr, route oral; details: in vivo
[25] = test system: Rattus norvegicus; experiment: Oral bioavailability in Sprague-Dawley rat assessed as atazanavir at 3 mg/kg equiv of atazanavir after 0.25 to 24 hrs by UPLC/MS/MS method relative to atazanavir; assay type: ADME, organism-based; details: in vivo
[26] = test system: Rattus norvegicus; experiment: Ratio of AUClast in Sprague-Dawley rat at 3 mg/kg, po equiv of atazanavir to AUC in Sprague-Dawley rat assessed as atazanavir at 3 mg/kg, po equiv of atazanavir; assay type: ADME, organism-based; details: in vivo
[27] = Apparent permeability across apical to basolateral side in human Caco2 cells; assay type: ADME, cell-based; details: Caco-2
[28] = Half life of the compound in phosphate buffer at pH 7.4 at 37 degC after 24 hrs by UPLC method; assay type: physicochemical
[29] = test system: Rattus norvegicus; experiment: (§2) Cmax in Sprague-Dawley rat assessed as (2S,3S)-3-Amino-1-(2-((S)-2-((methoxycarbonyl)amino)-3,3-dimethylbutanoyl)-1-(4-(pyridin-2-yl)benzyl)hydrazinyl)4-phenylbutan-2-yl (S)-2-((Methoxycarbonyl)amino)-3,3-dimethylbutanoate Dihydrochloride at 3 mg/kg, po equiv of atazanavir after 0.25 to 24 hrs by UPLC/MS/MS method; assay type: ADME, organism-based; set-up: dose 3 mg/kg, route oral; details: in vivo
[30] = test system: Rattus norvegicus; experiment: as §2, with “Tmax” for “Cmax”; assay type: ADME, organism-based; details: in vivo
[31] = test system: Rattus norvegicus; experiment: as §2, with “AUClast” for “Cmax”; assay type: ADME, organism-based; set-up: time lower 0.25 hr, dose 3 mg/kg, time upper 24 hr, route oral; details: in vivo
[32] = test system: Rattus norvegicus; experiment: Trough concentration in Sprague-Dawley rat assessed as (2S,3S)-3-Amino-1-(2-((S)-2-((methoxycarbonyl)amino)-3,3-dimethylbutanoyl)-1-(4-(pyridin-2-yl)benzyl)hydrazinyl)4-phenylbutan-2-yl (S)-2-((Methoxycarbonyl)amino)-3,3-dimethylbutanoate Dihydrochloride at 3 mg/kg, po equiv of atazanavir at 24 hrs by UPLC/MS/MS method; assay type: ADME, organism-based; details: in vivo, read-out: Cmin
[33] = test system: Rattus norvegicus; experiment: AUC (0 to 24 hrs) in famotidine treated Sprague-Dawley rat assessed as atazanavir at 10 mg/kg, po equiv of atazanavir by UPLC/MS/MS method; assay type: ADME, organism-based; set-up: time < 24 hr, dose 10 mg/kg, route oral; details: in vivo
Method in brief: (§3)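 Rat gastric pH model. Gastric pH was modulated by pretreatment with either pentagastrin or famotidine. Dosing was oral as a suspension in 0.5% methyl cellulose / 99.5% water, with parent AUC0–24 h determined in each arm.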

[34] = test system: Rattus norvegicus; experiment: AUC (0 to 24 hrs) in pentagastrin treated Sprague-Dawley rat assessed as atazanavir at 10 mg/kg, po equiv of atazanavir by UPLC/MS/MS method; assay type: ADME, organism-based; set-up: dose 10 mg/kg, time < 24 hr, route oral; details: in vivo; method in brief: as §3
[35] = test system: Rattus norvegicus; experiment: AUC (0 to 24 hrs) in Sprague-Dawley rat assessed as atazanavir at 10 mg/kg, po equiv of atazanavir by UPLC/MS/MS method; assay type: ADME, organism-based; set-up: time < 24 hr, dose 10 mg/kg, route oral; details: in vivo

| SMILES | half-life [2] [h] | half-life [3] [h] | half-life [4] [h] | solubility [5] [µg/mL] | solubility [6] [µg/mL] | solubility [7] [µg/mL] | Papp B→A [12] [×10⁻⁶ cm/s] | efflux ratio [13] | half-life at 1 µM [14] [h] | half-life at 1 µM [15] [h] | Cmax [20] [nM] | Cmin [22] | Tmax [23] [h] | AUClast [24] [µM·h] | F [25] [%] | Ratio AUC [26] | Papp A→B [27] [×10⁻⁶ cm/s] | concentration [22] [nM] | also measured |
| --- | --- | --- | --- | --- | --- | --- | --- | --- | --- | --- | --- | --- | --- | --- | --- | --- | --- | --- | --- |
| COC(=O)N[C@H](C(=O)N[C@@H](Cc1ccccc1)[C@@H](O)CN(Cc1ccc(-c2ccccn2)cc1)NC(=O)[C@@H](NC(=O)OC)C(C)(C)C)C(C)(C)C [ATAZANAVIR] | > 500 | > 500 | > 500 | 1690 (≈ 2400 µM) | < 1 | < 1 | 47 | > 31 | 0.467 | > 2 | – | – | – | – | – | – | – | – | concentration at 24 h [1]: 0.25 nM; Cmax [8]: 266 nM; bioavailability [9]: 20%; Tmax [10]: 0.5 h; AUClast [11]: 0.384 µM·h; AUC(0-t) at 24 h [16]: 0.005 µM·h; AUC(0-t) at 24 h [17]: 2.46 µM·h; AUC(0-t) at 24 h [18]: 0.24 µM·h; Ratio AUC [19]: 492 |
| COC(=O)N[C@H](C(=O)N[C@@H](Cc1ccccc1)[C@H](CN(Cc1ccc(-c2ccccn2)cc1)NC(=O)[C@@H](NC(=O)OC)C(C)(C)C)OC(=O)[C@@H](N)C(C)C)C(C)(C)C.Cl.Cl | – | – | – | – | – | – | – | – | – | – | 10 | Bld | – | – | – | – | – | – | F [21]: 2.2% |
| COC(=O)N[C@H](C(=O)NN(Cc1ccc(-c2ccccn2)cc1)C[C@H](OC(=O)[C@@H](NC(=O)OC)C(C)(C)C)[C@@H](N)Cc1ccccc1)C(C)(C)C.Cl.Cl | 376 | 334 | 6.6 | > 900 | > 400 | – | 34.8 | 15 | 1.32 | > 2 | 8 | Bld | 0.4 | 0.016 | 0.83 | 4.9 | 2.3 | – | – |
| COC(=O)N[C@H](C(=O)NN(Cc1ccc(-c2ccccn2)cc1)C[C@H](OC(=O)[C@@H](NC(=O)OC)C(C)(C)C)[C@H](Cc1ccccc1)NC(=O)OCOC(=O)[C@@H](N)C(C)C)C(C)(C)C.Cl.Cl | > 500 | 334 | 6.6 | > 1800 | > 1500 | – | – | – | < 0.0833 | 0.333 | 56 | Bld | 0.4 | 0.083 | 4.3 | – | – | – | half-life [28]: 1.8 h |
| COC(=O)N[C@H](C(=O)NN(Cc1ccc(-c2ccccn2)cc1)C[C@H](OC(=O)[C@@H](NC(=O)OC)C(C)(C)C)[C@H](Cc1ccccc1)NC(=O)OC(OC(=O)[C@@H](N)C(C)C)C(C)C)C(C)(C)C.Cl.Cl (stereo partly specified) | > 500 | > 500 | 108 | > 1100 | 120 | 10 | 11.4 | > 8 | 0.933 | > 2 | 310 | – | 1.7 | 1.446 | 75.3 | 3.4 | < 1.5 | 4.5 | Cmax [29]: 124 nM; Tmax [30]: 1.7 h; AUClast [31]: 0.579 µM·h; concentration [32]: 2 nM; AUC [33]: 1.275 µM·h; AUC [34]: 1.332 µM·h; AUC [35]: 2.093 µM·h |
| COC(=O)N[C@H](C(=O)NN(Cc1ccc(-c2ccccn2)cc1)C[C@H](OC(=O)[C@@H](NC(=O)OC)C(C)(C)C)[C@H](Cc1ccccc1)NC(=O)OC(OC(=O)[C@H](N)C(C)C)C(C)C)C(C)(C)C.Cl.Cl (stereo partly specified) | > 500 | > 500 | 215 | > 500 | > 1430 | 27 | 7.3 | > 5 | 0.883 | > 2 | 37 | – | 2.3 | 0.167 | 8.7 | 50.5 | < 1.5 | 0.3 | – |
| COC(=O)N[C@H](C(=O)NN(Cc1ccc(-c2ccccn2)cc1)C[C@H](OC(=O)[C@@H](NC(=O)OC)C(C)(C)C)[C@H](Cc1ccccc1)NC(=O)OCc1oc(=O)oc1C)C(C)(C)C | > 500 | > 500 | 120 | > 1800 | < 1 | < 1 | – | – | < 0.0833 | < 0.0833 | 180 | – | 1.3 | 0.194 | 10.1 | 0.1 | – | 0.3 | – |
